Laboratory results as given in ChEMBL document CHEMBL2375313, “Synthesis, in vitro antitumor evaluation and DNA-binding study of novel tetrahydroquinolines and some derived tricyclic and tetracyclic ring systems” (Eur J Med Chem, 2013).

How the values were obtained:
Format in all cases: functional
[1] = test system: HOP-92; assay: Cytotoxicity against human HOP92 cells assessed as growth inhibition at 10 uM after 48 hrs by sulphorhodamine B assay; settings: HOP-92, 48 h, read-out: GI
Outline: (§1)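 NCI-60 one-dose screen per the NCI Drug Evaluation Branch protocol. Cells given a single 10 µM concentration with 48 h continuous exposure. Growth estimated by sulphorhodamine B protein assay. Result expressed as percentage growth inhibition relative to untreated growth.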

[2] = test system: NCI-H23; assay: Cytotoxicity against human NCI-H23 cells assessed as growth inhibition at 10 uM after 48 hrs by sulphorhodamine B assay; settings: NCI-H23, 48 h, read-out: GI; outline: as §1
[3] = Cytotoxicity against human EKVX cells assessed as growth inhibition at 10 uM after 48 hrs by sulphorhodamine B assay; settings: read-out: GI; outline: as §1
[4] = test system: A549; assay: Cytotoxicity against human A549 cells assessed as growth inhibition at 10 uM after 48 hrs by sulphorhodamine B assay; settings: A549, 48 h, read-out: GI; outline: as §1
[5] = test system: NCI/ADR-RES; assay: Cytotoxicity against human NCI/ADR-RES cells assessed as growth inhibition at 10 uM after 48 hrs by sulphorhodamine B assay; settings: read-out: GI; outline: as §1
[6] = test system: SNB-75; assay: Cytotoxicity against human SNB75 cells assessed as growth inhibition at 10 uM after 48 hrs by sulphorhodamine B assay; settings: SNB-75, 48 h, read-out: GI; outline: as §1
[7] = test system: U-251; assay: Cytotoxicity against human U251 cells assessed as growth inhibition at 10 uM after 48 hrs by sulphorhodamine B assay; settings: U-251, 48 h, read-out: GI; outline: as §1
[8] = test system: SNB-19; assay: Cytotoxicity against human SNB19 cells assessed as growth inhibition at 10 uM after 48 hrs by sulphorhodamine B assay; settings: SNB-19, 48 h, read-out: GI; outline: as §1
[9] = test system: SF-295; assay: Cytotoxicity against human SF295 cells assessed as growth inhibition at 10 uM after 48 hrs by sulphorhodamine B assay; settings: SF-295, 48 h, read-out: GI; outline: as §1
[10] = test system: DU-145; assay: Cytotoxicity against human DU145 cells assessed as growth inhibition at 10 uM after 48 hrs by sulphorhodamine B assay; settings: DU-145, 48 h, read-out: GI; outline: as §1
[11] = test system: SF-268; assay: Cytotoxicity against human SF268 cells assessed as growth inhibition at 10 uM after 48 hrs by sulphorhodamine B assay; settings: SF-268, 48 h, read-out: GI; outline: as §1
[12] = test system: PC-3; assay: Cytotoxicity against human PC3 cells assessed as growth inhibition at 10 uM after 48 hrs by sulphorhodamine B assay; settings: PC-3, 48 h, read-out: GI; outline: as §1
[13] = test system: UACC-62; assay: Cytotoxicity against human UACC62 cells assessed as growth inhibition at 10 uM after 48 hrs by sulphorhodamine B assay; settings: UACC-62, 48 h, read-out: GI; outline: as §1
[14] = test system: SK-MEL-2; assay: Cytotoxicity against human SK-MEL-2 cells assessed as growth inhibition at 10 uM after 48 hrs by sulphorhodamine B assay; settings: SK-MEL-2, 48 h, read-out: GI; outline: as §1
[15] = test system: SK-MEL-5; assay: Cytotoxicity against human SK-MEL-5 cells assessed as growth inhibition at 10 uM after 48 hrs by sulphorhodamine B assay; settings: SK-MEL-5, 48 h, read-out: GI; outline: as §1
[16] = test system: M14; assay: Cytotoxicity against human M14 cells assessed as growth inhibition at 10 uM after 48 hrs by sulphorhodamine B assay; settings: M14, 48 h, read-out: GI; outline: as §1
[17] = test system: LOX IMVI; assay: Cytotoxicity against human LOXIMVI cells assessed as growth inhibition at 10 uM after 48 hrs by sulphorhodamine B assay; settings: read-out: GI; outline: as §1
[18] = test system: UO-31; assay: Cytotoxicity against human UO31 cells assessed as growth inhibition at 10 uM after 48 hrs by sulphorhodamine B assay; settings: UO-31, 48 h, read-out: GI; outline: as §1
[19] = test system: CAKI-1; assay: Cytotoxicity against human Caki1 cells assessed as growth inhibition at 10 uM after 48 hrs by sulphorhodamine B assay; settings: CAKI-1, 48 h, read-out: GI; outline: as §1
[20] = test system: RXF 393; assay: Cytotoxicity against human RXF393 cells assessed as growth inhibition at 10 uM after 48 hrs by sulphorhodamine B assay; settings: RXF 393, 48 h, read-out: GI; outline: as §1
[21] = test system: ACHN; assay: Cytotoxicity against human ACHN cells assessed as growth inhibition at 10 uM after 48 hrs by sulphorhodamine B assay; settings: read-out: GI; outline: as §1
[22] = test system: SR; assay: Cytotoxicity against human SR cells assessed as growth inhibition at 10 uM after 48 hrs by sulphorhodamine B assay; settings: read-out: GI; outline: as §1
[23] = test system: A498; assay: Cytotoxicity against human A498 cells assessed as growth inhibition at 10 uM after 48 hrs by sulphorhodamine B assay; settings: A498, 48 h, read-out: GI; outline: as §1
[24] = test system: RPMI-8226; assay: Cytotoxicity against human RPMI8226 cells assessed as growth inhibition at 10 uM after 48 hrs by sulphorhodamine B assay; settings: RPMI-8226, 48 h, read-out: GI; outline: as §1
[25] = test system: MOLT-4; assay: Cytotoxicity against human MOLT4 cells assessed as growth inhibition at 10 uM after 48 hrs by sulphorhodamine B assay; settings: MOLT-4, 48 h, read-out: GI; outline: as §1
[26] = test system: K562; assay: Cytotoxicity against human K562 cells assessed as growth inhibition at 10 uM after 48 hrs by sulphorhodamine B assay; settings: K562, 48 h, read-out: GI; outline: as §1
[27] = test system: HL-60(TB); assay: Cytotoxicity against human HL-60(TB) cells assessed as growth inhibition at 10 uM after 48 hrs by sulphorhodamine B assay; settings: HL-60, 48 h, read-out: GI
Outline: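 NCI-60 one-dose primary screen run to the Drug Evaluation Branch protocol. Cells are exposed to a single 10 µM concentration for 48 h continuously, and growth is read by SRB protein assay. Data are reported as percent growth of treated cells, expressed as % growth inhibition.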

[28] = test system: SK-OV-3; assay: Cytotoxicity against human SKOV3 cells assessed as growth inhibition at 10 uM after 48 hrs by sulphorhodamine B assay; settings: SK-OV-3, 48 h, read-out: GI; outline: as §1
[29] = test system: CCRF-CEM; assay: Cytotoxicity against human CCRF-CEM cells assessed as growth inhibition at 10 uM after 48 hrs by sulphorhodamine B assay; settings: read-out: GI; outline: as §1
[30] = test system: OVCAR-5; assay: Cytotoxicity against human OVCAR5 cells assessed as growth inhibition at 10 uM after 48 hrs by sulphorhodamine B assay; settings: OVCAR-5, 48 h, read-out: GI; outline: as §1
[31] = test system: OVCAR-4; assay: Cytotoxicity against human OVCAR4 cells assessed as growth inhibition at 10 uM after 48 hrs by sulphorhodamine B assay; settings: OVCAR-4, 48 h, read-out: GI; outline: as §1
[32] = test system: IGROV-1; assay: Cytotoxicity against human IGROV1 cells assessed as growth inhibition at 10 uM after 48 hrs by sulphorhodamine B assay; settings: IGROV-1, 48 h, read-out: GI; outline: as §1
[33] = test system: T47D; assay: Cytotoxicity against human T47D cells assessed as growth inhibition at 10 uM after 48 hrs by sulphorhodamine B assay; settings: read-out: GI; outline: as §1
[34] = test system: Hs-578T; assay: Cytotoxicity against human Hs578T cells assessed as growth inhibition at 10 uM after 48 hrs by sulphorhodamine B assay; settings: read-out: GI; outline: as §1
[35] = test system: NCI-H522; assay: Cytotoxicity against human NCI-H522 cells assessed as growth inhibition at 10 uM after 48 hrs by sulphorhodamine B assay; settings: NCI-H522, 48 h, read-out: GI; outline: as §1
[36] = test system: HT-29; assay: Cytotoxicity against human HT-29 cells assessed as growth inhibition at 10 uM after 48 hrs by sulphorhodamine B assay; settings: HT-29, 48 h, read-out: GI; outline: as §1
[37] = test system: MCF7; assay: Cytotoxicity against human MCF7 cells assessed as growth inhibition at 10 uM after 48 hrs by sulphorhodamine B assay; settings: MCF7, 48 h, read-out: GI; outline: as §1
[38] = test system: MDA-MB-435; assay: Cytotoxicity against human MDA-MB-435 cells assessed as growth inhibition at 10 uM after 48 hrs by sulphorhodamine B assay; settings: MDA-MB-435, 48 h, read-out: GI; outline: as §1
[39] = test system: HCT-15; assay: Cytotoxicity against human HCT15 cells assessed as growth inhibition at 10 uM after 48 hrs by sulphorhodamine B assay; settings: HCT-15, 48 h, read-out: GI; outline: as §1
[40] = test system: MDA-MB-468; assay: Cytotoxicity against human MDA-MB-468 cells assessed as growth inhibition at 10 uM after 48 hrs by sulphorhodamine B assay; settings: MDA-MB-468, 48 h, read-out: GI; outline: as §1
[41] = test system: HCT-116; assay: Cytotoxicity against human HCT116 cells assessed as growth inhibition at 10 uM after 48 hrs by sulphorhodamine B assay; settings: HCT-116, 48 h, read-out: GI; outline: as §1

## COc1ccc(-c2c3c(nc4nc[nH]c(=O)c24)C(C)CCC3)cc1 (configuration not stated)
[1]
  inhibition of growth at 10 µM: < 10%
[2]
  inhibition of growth at 10 µM: 13.8%
[3]
  inhibition of growth at 10 µM: < 10%
[4]
  inhibition of growth at 10 µM: < 10%
[5]
  inhibition of growth at 10 µM: 20%
[6]
  inhibition of growth at 10 µM: 34.3%
[7]
  inhibition of growth at 10 µM: 19%
[8]
  inhibition of growth at 10 µM: < 10%
[9]
  inhibition of growth at 10 µM: < 10%
[10]
  inhibition of growth at 10 µM: < 10%
[11]
  inhibition of growth at 10 µM: < 10%
[12]
  inhibition of growth at 10 µM: < 10%
[13]
  inhibition of growth at 10 µM: < 10%
[14]
  inhibition of growth at 10 µM: < 10%
[15]
  inhibition of growth at 10 µM: < 10%
[16]
  inhibition of growth at 10 µM: < 10%
[17]
  inhibition of growth at 10 µM: < 10%
[18]
  inhibition of growth at 10 µM: < 10%
[19]
  inhibition of growth at 10 µM: < 10%
[20]
  inhibition of growth at 10 µM: < 10%
[21]
  inhibition of growth at 10 µM: < 10%
[22]
  inhibition of growth at 10 µM: < 10%
[23]
  inhibition of growth at 10 µM: < 10%
[24]
  inhibition of growth at 10 µM: < 10%
[25]
  inhibition of growth at 10 µM: < 10%
[26]
  inhibition of growth at 10 µM: < 10%
[27]
  inhibition of growth at 10 µM: < 10%
[28]
  inhibition of growth at 10 µM: < 10%
[29]
  inhibition of growth at 10 µM: < 10%
[30]
  inhibition of growth at 10 µM: < 10%
[31]
  inhibition of growth at 10 µM: < 10%
[32]
  inhibition of growth at 10 µM: < 10%
[33]
  inhibition of growth at 10 µM: < 10%
[34]
  inhibition of growth at 10 µM: < 10%
[35]
  inhibition of growth at 10 µM: 20.8%
[36]
  inhibition of growth at 10 µM: < 10%
[37]
  inhibition of growth at 10 µM: < 10%
[38]
  inhibition of growth at 10 µM: < 10%
[39]
  inhibition of growth at 10 µM: 13.7%
[40]
  inhibition of growth at 10 µM: 21.5%
[41]
  inhibition of growth at 10 µM: < 10%

## COc1ccc(-c2c3c(nc4ncnc(N)c24)C(C)CCC3)cc1 (configuration not stated)
[1]
  inhibition of growth at 10 µM: 20.4%
[2]
  inhibition of growth at 10 µM: < 10%
[3]
  inhibition of growth at 10 µM: 11.5%
[4]
  inhibition of growth at 10 µM: < 10%
[5]
  inhibition of growth at 10 µM: 16.3%
[6]
  inhibition of growth at 10 µM: 20.5%
[7]
  inhibition of growth at 10 µM: 18.5%
[8]
  inhibition of growth at 10 µM: 10%
[9]
  inhibition of growth at 10 µM: < 10%
[10]
  inhibition of growth at 10 µM: < 10%
[11]
  inhibition of growth at 10 µM: < 10%
[12]
  inhibition of growth at 10 µM: 15%
[13]
  inhibition of growth at 10 µM: 20.9%
[14]
  inhibition of growth at 10 µM: < 10%
[15]
  inhibition of growth at 10 µM: 10%
[16]
  inhibition of growth at 10 µM: < 10%
[17]
  inhibition of growth at 10 µM: 13%
[18]
  inhibition of growth at 10 µM: 10.4%
[19]
  inhibition of growth at 10 µM: < 10%
[20]
  inhibition of growth at 10 µM: 20.3%
[21]
  inhibition of growth at 10 µM: 10%
[22]
  inhibition of growth at 10 µM: 17.3%
[23]
  inhibition of growth at 10 µM: < 10%
[24]
  inhibition of growth at 10 µM: 25%
[25]
  inhibition of growth at 10 µM: 14.3%
[26]
  inhibition of growth at 10 µM: 23.4%
[27]
  inhibition of growth at 10 µM: < 10%
[28]
  inhibition of growth at 10 µM: < 10%
[29]
  inhibition of growth at 10 µM: 23%
[30]
  inhibition of growth at 10 µM: < 10%
[31]
  inhibition of growth at 10 µM: 12.6%
[32]
  inhibition of growth at 10 µM: < 10%
[33]
  inhibition of growth at 10 µM: 47.7%
[34]
  inhibition of growth at 10 µM: < 10%
[35]
  inhibition of growth at 10 µM: < 10%
[36]
  inhibition of growth at 10 µM: < 10%
[37]
  inhibition of growth at 10 µM: < 10%
[38]
  inhibition of growth at 10 µM: < 10%
[39]
  inhibition of growth at 10 µM: 20%
[40]
  inhibition of growth at 10 µM: 11.3%
[41]
  inhibition of growth at 10 µM: 14.2%
